Bioassay records: PubChem, several laboratories
NPY-Y2 antag = antagonists of human neuropeptide Y receptor Y2; P49146; NPY-Y2 expressing cells, antagonist mode; inhibition, % at 2.7 µM; 0.99% of 140,000 active; in the data active = inhibition above about 17%;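 also: 0% = vehicle with agonist challenge and 100% = reference antagonist with challenge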
NPY2 pot ag = potentiators or agonists of human neuropeptide Y receptor Y2 | 0.45% of 220,000 active | cells expressing NPY-Y2, potentiator/agonist read-out | P49146 | activation, % at 3.6 µM; in the data active = activation above about 27%;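 also: cells stimulated with NPY near EC25 plus isoproterenol at EC100; 0% = vehicle plus submaximal agonist and 100% = vehicle plus saturating agonist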
NPY-Y1 antag = antagonists of human neuropeptide Y receptor Y1. P25929. HEK293-CNG Y1 cells, membrane potential fluorescence; NPY at EC95, then isoproterenol. inhibition, % at 3.6 µM. 1% of 200,000 active;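 active = inhibition above the campaign mean inhibition of all tested compounds plus 3 SD, cut at about 20% in these data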;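 also: 0% = DMSO wells given NPY plus isoproterenol and 100% = isoproterenol alone without NPY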
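Test system – HEK293 Y1/CNG channel cell line · Also added – NPY agonist 25 nM, then isoproterenol 1 µM plus Ro 20-1724 25 µM · Compound dosing – one concentration, 3.6 µM, in 0.4% DMSO · Schedule – compound incubation 1 h at room temperature, readout 45 min post-stimulation · Technique – fluorescence, membrane potential probe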
NPY-Y1 PAM-ag = human NPY-Y1 potentiation or agonism, primary screen; P25929; NPY-Y1 expressing cells, potentiator/agonist activation; activation, % at 3.6 µM; 0.37% of 220,000 active; in the data active = activation above about 33%, passing the limit was not always enough;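 also: cells stimulated with NPY at EC10 then isoproterenol at EC100; 0% = low agonist plus stimulus and 100% = saturating agonist plus stimulus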
EP2 modulator = modulators of human EP2 prostaglandin E2 receptor; P43116; EP2-expressing cells, cAMP HTRF FRET, PGE2 co-stimulation; induction, % at 25 µM; 0.83% of 260,000 active;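 active = compounds whose cAMP rise, as percent of the full-agonist control response, exceeds 60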;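 also: rat C6 glioma line stably carrying human EP2 under a CMV promoter; the protocol text gives 20 µM as final concentration; 100% = response of wells given 1 µM PGE2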
Target sequence (P43116 whole entry, looked up): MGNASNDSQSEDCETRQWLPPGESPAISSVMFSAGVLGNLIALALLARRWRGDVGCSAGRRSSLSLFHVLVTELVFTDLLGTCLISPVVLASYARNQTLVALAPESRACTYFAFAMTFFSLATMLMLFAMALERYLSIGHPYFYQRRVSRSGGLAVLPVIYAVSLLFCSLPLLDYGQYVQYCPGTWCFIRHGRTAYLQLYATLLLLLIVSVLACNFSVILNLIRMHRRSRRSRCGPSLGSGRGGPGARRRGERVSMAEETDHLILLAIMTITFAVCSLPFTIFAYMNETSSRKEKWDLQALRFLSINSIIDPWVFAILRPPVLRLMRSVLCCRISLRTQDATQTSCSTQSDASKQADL
EP2 antag = blocks the human prostaglandin E2 receptor EP2; P43116; C6 glioma cells expressing human EP2, cAMP TR-FRET; cells stimulated with saturating PGE2; inhibition, % at 25 µM; 0.52% of 260,000 active; AID 1422;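 active = percent inhibition above 40 after rounding to a whole number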;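 also: rat C6 glioma host cells with rolipram phosphodiesterase inhibitor present; the protocol text gives 20 µM as final concentration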
* marks the source's active call; other numbers are inactive results; x = not tested or not shown; ! = not active in a repeat. Shown are actives, neighbours in structure and some others; about 2.8% of the full set was active somewhere.

SMILES	NPY-Y2 antag	NPY2 pot ag	NPY-Y1 antag	NPY-Y1 PAM-ag	EP2 modulator	EP2 antag
CCn1c(SCC(=O)N2CCOCC2)nnc1-c1ccc(S(=O)(=O)N2CCOCC2)cc1	x	x	x	x	-10	12
CCCCc1nc2sc3c(=O)[nH]cnc3c2c2c1CCCC2	x	8	x	13	61*	10
O=C(NC1CCCCC1)C(c1ccccc1F)N(Cc1ccco1)C(=O)Cc1cccs1 (stereo not drawn)	x	x	x	x	63*	12
COC(=O)c1c(NC(=O)C(C)C)sc(C(=O)Nc2ccc(C)cc2)c1C	x	x	x	x	-20	8
CCOc1ccccc1NC(=O)CSc1nnc2n(CC(=O)N3CCCC3)c3ccccc3n12	x	x	x	x	12	7
Cc1ccc(C(=O)c2cc([N+](=O)[O-])ccc2N2CCCCC2)c(C)c1	22*	-20	30*	-28	63*	6
Nc1ncnc2c1C1(CCCCC1)Cc1ccccc1-2	6	-14	1	-8	80*!	9
CCOc1ccccc1NC(=O)c1nc(-c2ccccc2)oc1C	x	-15	5	-21	63*	6
Cc1cc(C)nc(NS(=O)(=O)c2ccc(NC(=O)CSc3nc(-c4ccccc4)c(C#N)c(=O)[nH]3)cc2)n1	x	5	0	1	62*	24
O=C(Nc1nc2ccccc2n1CCOc1ccccc1)c1ccco1	11	-31	9	-56	20	10
CCc1ccc2[nH]c(=O)c(CN(Cc3ccccc3OC)Cc3nnnn3C(C)(C)CC)cc2c1	x	x	x	x	61*	22
Nc1ccc(-c2nc3ccc(-c4nc5ccccc5o4)cc3[nH]2)cc1	0	-14	-3	-10	-37	73*
CCN1CCN(C(c2cc3c(C)cc(C)cc3[nH]c2=O)c2nnnn2C(C)(C)CC)CC1 (stereo not drawn)	x	x	x	x	-59	24
Cc1ccc(-n2ncc(C(=O)Nc3cc(Cl)ccc3Cl)c2C2CCNCC2)cc1	x	-3	10	-5	-16	0
N#Cc1cc2cc3c(cc2nc1SCC(=O)Nc1ccc2c(c1)OCCO2)OCCO3	x	x	x	x	58	23
O=C(/C(=N\Nc1ccc(Br)cc1)Sc1nnnn1-c1ccccc1)c1ccccc1	1	6	-2	-9	30	6
CC(=C1C(=O)c2ccccc2C1=O)N1CCc2ccccc2C1	-1	7	6	-14	-19	17
CC(C)(C)C(=O)Nc1nnc(SCC(=O)Nc2ccccc2Cl)s1	x	x	x	x	-47	3
COc1ccc(NC(C)=O)cc1NC(=O)c1ccc(Cl)cc1	x	13	0	-11	-3	4
CCc1cccc(CC)c1NC(=O)CN1CCC(n2nnc3cc(C)ccc32)CC1	x	x	x	x	-25	8
CC(=O)Nc1ccc2c(c1)C(=Nc1ccc(C(=O)O)cc1)c1ccccc1-2	x	x	x	x	-7	59*
CN1CCN(c2ccccc2NC(=O)Cc2ccc(Cl)cc2)CC1	24*	-13	23*	-7	3	10
COc1cccc(C2NC(=O)NC3=C2C(=O)N(CC2CCCO2)C3)c1 (stereo not drawn)	x	x	x	x	12	3
O=c1[nH]c(N2CCCC2)nc2c1CCN(Cc1cc(Cl)ccc1O)C2	x	x	x	x	-34	8
CC1CCCN(CCC(=O)Nc2ccccc2Cl)C1 (stereo not drawn)	x	x	x	x	-7	9
SMILES	NPY-Y2 antag	NPY2 pot ag	NPY-Y1 antag	NPY-Y1 PAM-ag	EP2 modulator	EP2 antag
CCCn1c(=N)c(C#N)cc2c(=O)n3cc(C)ccc3nc21	x	x	x	x	6	10
CCOc1ccccc1NC(=O)C(OC(=O)C1CC1)c1ccccc1 (stereo not drawn)	x	-24	x	-8	11	9
CCc1ccc2[nH]c(=O)c(CN(Cc3ccc(F)cc3)C(=S)NCc3ccco3)cc2c1	x	x	x	x	-34	12
Cn1c(=O)n(CC(=O)NC2CCCCC2)c2cccnc21	x	x	x	x	-24	6
C/C(N[O-])=C(\C)[N+]([O-])=[Cu].C/C(N[O-])=C(\C)[N+]([O-])=[Cu].CC(=N\[O-])/C(C)=N/[O-].CC(=N\[O-])/C(C)=N/[O-]	x	x	x	x	-16	56*
CC(CCc1ccccc1)NC(=O)/C=C/c1ccc(Cl)cc1 (stereo not drawn)	21*	-21	32*	-47	-96	11
CC(=O)c1cccc2c(O)c(C3=Nc4ccccc4C3=O)[nH]c12	2	-11	-6	-5	-58	47*
Clc1cccc(Cl)c1C(Nc1nncs1)Nc1nncs1	x	x	x	x	15	52*
COc1cc2cc(C(c3nnnn3C(C)(C)C)N3CCc4ccccc43)c(=O)[nH]c2cc1OC (stereo not drawn)	-2	-9	-1	-12	30	150*
CCOc1ccc(-n2c(SCc3ccc([N+](=O)[O-])cc3)nnc2-c2ccccc2)cc1	149*	-15	66*	-79	48	1
Cc1ccc(C)c2[nH]c(=O)c(CN(CCCO)C(=S)Nc3ccccc3)cc12	x	x	x	x	-44	5
O=C(Nc1ccccc1)Nc1cc(Cl)cc(Cl)c1	-2	-4	-4	15	-59	28
Cc1ccccc1C1c2[nH]c3ccccc3c2CCN1CCCn1cccn1 (stereo not drawn)	x	-20	9	-8	64*	9
Cc1cc(C(C)(C)C)oc1C(=O)N(CC(=O)NC1CCCC1)c1c(C)cccc1C	10	-8	10	12	64*	11
CCCCOc1ccc2c(C)cc(=O)oc2c1OCCCC	9	7	7	-29	62*	0
CCc1ccc2[nH]c(=O)c(CN(Cc3ccccc3OC)Cc3nnnn3Cc3ccco3)cc2c1	19*	7	13	-2	22	5
CCc1cc2cccc(C)c2nc1SCC(=O)Nc1cc(C)ccc1OC	x	x	x	x	59	7
COc1ccccc1CNC(=O)Cn1nc(C)n2c(cc3sccc32)c1=O	x	x	x	x	-37	x
Cc1ccc(/C(O)=C2/C(=O)C(=O)N(CCN(C)C)C2c2cccs2)cc1F (stereo not drawn)	x	x	x	x	10	7
CCOCc1nnc(NC(=O)COc2ccc(Cl)cc2)s1	x	x	x	x	-22	7
CNC[C@@H](O)c1ccc(O)c(O)c1	x	x	x	x	82*	10
CO[C@@H]1/C=C\O[C@]2(C)Oc3c(C)c(O)c4c(O)c(c(CN(C)C)c(O)c4c3C2=O)NC(=O)C(C)=C/C=C\[C@@H](C)[C@@H](O)[C@H](C)[C@@H](O)[C@H](C)[C@H](OC(C)=O)[C@@H]1C	x	x	x	x	12	52*
O=C(COc1ccc2nsnc2c1)NCc1nc(-c2ccccc2)no1	x	x	x	x	-51	50*
CC1(C)CC(=O)C(C(C2=C(O)CC(C)(C)CC2=O)c2ccc(Br)s2)C(=O)C1 (stereo not drawn)	3	6	11	2	-78	51*
